Experimental data pooled from the literature.
Protocols differ between the studies behind these lines.
Species: human

| SMILES | system | setting | endpoint | result |
| --- | --- | --- | --- | --- |
| CS(=O)(=O)CCC#N | plasma | oral, 300 mg, single dose, fasted | CL/F | 0.217 mL/min/kg |
| Cn1cc(-c2cnc3cnn(S(=O)(=O)c4cnc5ccc(-c6cnn(C)c6)cn45)c3c2)cn1 | plasma | oral, 300 mg, single dose, fasted, healthy volunteers | CL/F | 12.8 L/h |
| COc1cc(C(=O)NC2CCN(C)CC2)c(F)cc1Nc1ncc(C(F)(F)F)c(Oc2cccc3c2C(=O)N(C)C3)n1 | plasma | oral, 300 mg, multiple doses, once daily, patients | CL/F | 6.42 L/h |
| c1cnc2ccc(Nc3nc(NC4CC4)c4nc[nH]c4n3)cc2c1 | plasma | oral, 400 mg/m², patients | CL/F | 115 L/h |
| Cc1ccc(C(=O)N(CCCN)[C@@H](c2oc3cc(Cl)ccc3c(=O)c2Cc2ccccc2)C(C)C)cc1 | plasma | intravenous, 5 mg/m², single dose, patients, infusion | clearance | 20.5 mL/min |
| CCOc1ccc(Cc2cc([C@@H]3O[C@H](CO)[C@@H](O)[C@H](O)[C@H]3O)ccc2Cl)cc1 | plasma | oral, multiple doses, steady state | CL/F | 21.1 L/h |
| OC[C@H]1O[C@@H](c2ccc(Cl)c(Cc3ccc(O[C@H]4CCOC4)cc3)c2)[C@H](O)[C@@H](O)[C@@H]1O | urine | oral, 25 mg, single dose | renal clearance | 21.1 mL/min |
| CCNCCCNC/C=C\CNCCCNCC | plasma | intravenous, 50 mg, patients, infusion | clearance | 10500 mL/min |
